Test results from ChEMBL document CHEMBL2203081 (Bioorg Med Chem Lett, 2012).
Activity calls are given as the source filed them. No cut-off for these calls is given here.

Experiments:
[1] = target: Mitogen-activated protein kinase kinase kinase 10 (Homo sapiens) (UniProt Q02779); test: Inhibition of MLK2 assessed as residual activity at 10 uM relative to control
[2] = target: Tyrosine-protein kinase CSK (Homo sapiens) (UniProt P41240); test: Inhibition of CSK assessed as residual activity at 10 uM
Outline: (§1)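 Standard radioactivity-based enzymatic kinase assays on a 131-kinase panel run by the Dundee profiling service; residual kinase activity recorded.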

[3] = target: Cyclin-dependent kinase-like 2 (Homo sapiens) (UniProt Q92772); test: Inhibition of CDKL2 assessed as residual activity at 10 uM relative to control
[4] = target: Serine/threonine-protein kinase PAK 5 (Homo sapiens) (UniProt Q9P286); test: Inhibition of PAK7 assessed as residual activity at 10 uM relative to control
[5] = target: Serine/threonine-protein kinase 36 (Homo sapiens) (UniProt Q9NRP7); test: Inhibition of STK36 assessed as residual activity at 10 uM relative to control
[6] = target: Serine/threonine-protein kinase 33 (Homo sapiens) (UniProt Q9BYT3); test: Inhibition of STK33 assessed as residual activity at 10 uM
[7] = target: Casein kinase I isoform alpha (Homo sapiens) (UniProt P48729); test: Inhibition of CSNK1A1 assessed as residual activity at 10 uM relative to control
Outline: (§2)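 Competition kinase-binding assay (KINOMEscan) across a non-redundant panel of 329 kinases beyond the radiometric panel; residual binding expressed relative to control.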

[8] = tested on: Epidermal growth factor receptor (Homo sapiens), P00533 [L861Q]; test: Inhibition of EGFR L861Q mutant assessed as residual activity at 10 uM relative to control; assay type: protein assay; outline: as §2
[9] = target: MAP kinase-activated protein kinase 5 (Homo sapiens) (UniProt Q8IW41); test: Inhibition of PRAK assessed as residual activity at 1 uM
[10] = target: NT-3 growth factor receptor (Homo sapiens) (UniProt Q16288); test: Inhibition of TRKC assessed as residual activity at 10 uM relative to control
Mus musculus [11] = test: Inhibition of LRRK2 in mouse assessed as inhibition of Ser935 autophosphorylation in kidney at 100 mg/kg, ip by immunoblot method; assay type: functional, organism-based; parameters: dose 100 mg/kg
[12] = target: Ribosomal protein S6 kinase beta-1 (Homo sapiens) (UniProt P23443); test: Inhibition of S6K1 assessed as residual activity at 1 uM
[13] = target: Leucine-rich repeat serine/threonine-protein kinase 2 (Homo sapiens) (UniProt Q5S007); conditions: 0.01 to 1 uM
Mus musculus [14] = test: Inhibition of LRRK2 in mouse assessed as inhibition of Ser910 autophosphorylation in brain at 100 mg/kg, ip by immunoblot method; assay type: functional, organism-based; parameters: dose 100 mg/kg
[15] = target: Epidermal growth factor receptor (Homo sapiens) (UniProt P04626+P00533+Q15303+P21860); test: Inhibition of EGFR L747-T751del, Sins mutant assessed as residual activity at 10 uM relative to control; assay type: protein assay; outline: as §2
[16] = target: High affinity nerve growth factor receptor (Homo sapiens) (UniProt P04629); test: Inhibition of TrkA assessed as residual activity at 1 uM
[17] = target: Tyrosine-protein kinase Yes (Homo sapiens) (UniProt P07947); test: Inhibition of YES1 assessed as residual activity at 1 uM
[18] = target: Bone morphogenetic protein receptor type-1A (Homo sapiens) (UniProt P36894); test: Inhibition of BMPR1A assessed as residual activity at 10 uM relative to control
[19] = target: T1, Ephrin type-B receptor 2 (Homo sapiens) (UniProt P29323); test: Inhibition of EPH-B2 assessed as residual activity at 1 uM; outline: as §1
T1 sequence (whole entry): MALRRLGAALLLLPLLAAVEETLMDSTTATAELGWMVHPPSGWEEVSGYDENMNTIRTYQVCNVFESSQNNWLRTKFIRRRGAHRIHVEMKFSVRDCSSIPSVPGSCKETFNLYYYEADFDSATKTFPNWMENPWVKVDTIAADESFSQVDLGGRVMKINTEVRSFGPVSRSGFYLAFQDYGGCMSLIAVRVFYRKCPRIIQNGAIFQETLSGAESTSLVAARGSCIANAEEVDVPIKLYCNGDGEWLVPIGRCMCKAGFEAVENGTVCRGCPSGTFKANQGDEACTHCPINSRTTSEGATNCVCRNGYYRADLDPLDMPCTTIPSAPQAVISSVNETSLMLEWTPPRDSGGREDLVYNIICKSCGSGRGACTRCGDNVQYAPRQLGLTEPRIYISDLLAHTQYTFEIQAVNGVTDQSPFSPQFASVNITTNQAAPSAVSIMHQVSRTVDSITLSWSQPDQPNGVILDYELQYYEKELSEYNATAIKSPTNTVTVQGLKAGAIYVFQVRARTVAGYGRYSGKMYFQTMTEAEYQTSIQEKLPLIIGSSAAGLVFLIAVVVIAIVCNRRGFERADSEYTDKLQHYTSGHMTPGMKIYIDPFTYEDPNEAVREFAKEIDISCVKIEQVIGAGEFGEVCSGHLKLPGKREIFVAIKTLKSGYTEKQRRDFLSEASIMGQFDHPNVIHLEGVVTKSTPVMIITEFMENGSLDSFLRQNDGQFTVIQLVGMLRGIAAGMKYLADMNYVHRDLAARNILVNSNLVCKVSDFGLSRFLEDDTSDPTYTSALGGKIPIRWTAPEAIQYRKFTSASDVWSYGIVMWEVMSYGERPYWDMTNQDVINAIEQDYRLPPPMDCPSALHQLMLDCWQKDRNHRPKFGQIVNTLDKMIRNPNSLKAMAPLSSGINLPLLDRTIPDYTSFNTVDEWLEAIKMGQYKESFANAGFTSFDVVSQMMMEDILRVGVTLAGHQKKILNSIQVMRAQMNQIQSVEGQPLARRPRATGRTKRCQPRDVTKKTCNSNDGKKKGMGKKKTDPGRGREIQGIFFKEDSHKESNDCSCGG

[20] = target: Death-associated protein kinase 2 (Homo sapiens) (UniProt Q9UIK4); test: Inhibition of DAPK2 assessed as residual activity at 10 uM relative to control; outline: as §2
[21] = target: Mitogen-activated protein kinase 10 (Homo sapiens) (UniProt P53779); test: Inhibition of JNK3 assessed as residual activity at 10 uM relative to control
[22] = target: Mitogen-activated protein kinase 1 (Homo sapiens) (UniProt P28482); test: Inhibition of ERK2 assessed as residual activity at 10 uM relative to control
[23] = target: MAP kinase-activated protein kinase 2 (Homo sapiens) (UniProt P49137); test: Inhibition of MAPKAPK2 assessed as residual activity at 10 uM relative to control
[24] = target: Mitogen-activated protein kinase 14 (Homo sapiens) (UniProt Q16539); test: Inhibition of p38a MAPK assessed as residual activity at 10 uM
Mitogen-activated protein kinase 14 (Homo sapiens), sequence (Q16539 whole entry): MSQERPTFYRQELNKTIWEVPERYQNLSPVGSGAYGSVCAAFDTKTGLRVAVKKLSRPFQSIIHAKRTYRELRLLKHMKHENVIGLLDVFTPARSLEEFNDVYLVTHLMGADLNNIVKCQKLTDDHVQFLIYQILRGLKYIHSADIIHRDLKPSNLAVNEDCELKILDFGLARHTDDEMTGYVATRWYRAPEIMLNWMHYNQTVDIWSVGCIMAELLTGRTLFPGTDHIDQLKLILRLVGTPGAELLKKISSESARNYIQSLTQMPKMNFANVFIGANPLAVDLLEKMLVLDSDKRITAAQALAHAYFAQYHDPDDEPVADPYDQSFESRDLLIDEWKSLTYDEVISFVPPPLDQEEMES

Leucine-rich repeat serine/threonine-protein kinase 2 (Homo sapiens), sequence (Q5S007 whole entry): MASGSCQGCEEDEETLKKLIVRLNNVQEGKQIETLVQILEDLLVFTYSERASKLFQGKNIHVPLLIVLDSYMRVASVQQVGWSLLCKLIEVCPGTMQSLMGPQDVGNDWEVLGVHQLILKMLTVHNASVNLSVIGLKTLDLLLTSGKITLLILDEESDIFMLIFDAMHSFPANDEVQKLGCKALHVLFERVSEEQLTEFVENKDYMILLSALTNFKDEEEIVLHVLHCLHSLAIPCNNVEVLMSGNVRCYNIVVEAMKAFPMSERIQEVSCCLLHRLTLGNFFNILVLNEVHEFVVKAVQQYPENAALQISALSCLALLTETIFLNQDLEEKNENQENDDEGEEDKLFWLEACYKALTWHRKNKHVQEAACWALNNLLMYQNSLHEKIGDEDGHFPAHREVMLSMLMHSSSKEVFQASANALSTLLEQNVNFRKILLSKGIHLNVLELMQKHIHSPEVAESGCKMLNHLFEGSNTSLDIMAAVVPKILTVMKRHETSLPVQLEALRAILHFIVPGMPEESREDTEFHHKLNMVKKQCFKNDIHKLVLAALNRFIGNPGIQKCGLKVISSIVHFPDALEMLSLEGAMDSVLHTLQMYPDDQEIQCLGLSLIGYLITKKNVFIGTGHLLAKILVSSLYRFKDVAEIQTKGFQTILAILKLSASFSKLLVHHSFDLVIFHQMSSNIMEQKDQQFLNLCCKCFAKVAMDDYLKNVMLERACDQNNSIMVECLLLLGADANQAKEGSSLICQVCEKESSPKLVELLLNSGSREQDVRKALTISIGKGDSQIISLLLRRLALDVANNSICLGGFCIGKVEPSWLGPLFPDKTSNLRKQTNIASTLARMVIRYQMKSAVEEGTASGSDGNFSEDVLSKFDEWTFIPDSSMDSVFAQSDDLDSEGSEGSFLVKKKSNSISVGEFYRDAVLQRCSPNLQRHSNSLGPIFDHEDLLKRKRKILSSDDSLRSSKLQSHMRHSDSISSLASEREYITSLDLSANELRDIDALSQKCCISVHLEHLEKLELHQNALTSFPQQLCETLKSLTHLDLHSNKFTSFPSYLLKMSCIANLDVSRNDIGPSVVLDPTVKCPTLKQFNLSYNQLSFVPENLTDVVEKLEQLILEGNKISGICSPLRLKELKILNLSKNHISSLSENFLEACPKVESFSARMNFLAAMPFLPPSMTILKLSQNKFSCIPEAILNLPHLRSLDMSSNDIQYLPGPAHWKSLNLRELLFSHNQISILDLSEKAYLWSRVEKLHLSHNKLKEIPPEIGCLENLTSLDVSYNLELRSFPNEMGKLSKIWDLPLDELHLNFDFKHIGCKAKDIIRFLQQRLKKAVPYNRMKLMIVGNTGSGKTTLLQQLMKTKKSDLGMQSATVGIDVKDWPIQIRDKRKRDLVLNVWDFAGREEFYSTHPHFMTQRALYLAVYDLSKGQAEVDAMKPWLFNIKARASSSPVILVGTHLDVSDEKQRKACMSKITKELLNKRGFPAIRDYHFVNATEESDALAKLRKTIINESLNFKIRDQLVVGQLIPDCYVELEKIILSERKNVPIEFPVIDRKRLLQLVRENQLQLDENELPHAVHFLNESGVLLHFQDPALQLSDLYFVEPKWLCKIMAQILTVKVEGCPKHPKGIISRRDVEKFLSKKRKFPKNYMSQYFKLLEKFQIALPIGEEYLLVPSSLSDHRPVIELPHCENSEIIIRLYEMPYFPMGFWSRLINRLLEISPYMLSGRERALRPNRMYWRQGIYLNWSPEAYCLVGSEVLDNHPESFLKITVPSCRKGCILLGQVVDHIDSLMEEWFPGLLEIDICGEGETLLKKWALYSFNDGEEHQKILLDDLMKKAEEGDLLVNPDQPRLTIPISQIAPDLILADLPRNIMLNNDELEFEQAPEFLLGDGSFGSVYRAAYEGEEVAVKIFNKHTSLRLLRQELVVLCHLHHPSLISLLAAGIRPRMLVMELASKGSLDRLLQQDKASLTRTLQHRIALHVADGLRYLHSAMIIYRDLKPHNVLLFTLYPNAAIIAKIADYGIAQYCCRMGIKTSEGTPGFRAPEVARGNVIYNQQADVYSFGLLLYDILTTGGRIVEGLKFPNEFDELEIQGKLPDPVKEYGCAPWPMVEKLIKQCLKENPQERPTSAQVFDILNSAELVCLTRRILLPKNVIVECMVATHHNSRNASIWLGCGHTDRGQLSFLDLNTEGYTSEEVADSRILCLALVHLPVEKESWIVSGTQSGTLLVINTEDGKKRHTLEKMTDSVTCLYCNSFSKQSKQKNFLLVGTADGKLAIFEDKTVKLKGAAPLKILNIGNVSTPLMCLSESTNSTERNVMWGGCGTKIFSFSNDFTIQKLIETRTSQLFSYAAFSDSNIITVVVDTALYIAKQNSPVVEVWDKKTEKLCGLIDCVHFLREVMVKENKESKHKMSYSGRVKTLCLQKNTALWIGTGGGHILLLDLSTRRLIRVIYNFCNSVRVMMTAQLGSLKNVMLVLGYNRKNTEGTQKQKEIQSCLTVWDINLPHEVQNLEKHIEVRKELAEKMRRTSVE
Death-associated protein kinase 2 (Homo sapiens), sequence (Q9UIK4 whole entry, looked up): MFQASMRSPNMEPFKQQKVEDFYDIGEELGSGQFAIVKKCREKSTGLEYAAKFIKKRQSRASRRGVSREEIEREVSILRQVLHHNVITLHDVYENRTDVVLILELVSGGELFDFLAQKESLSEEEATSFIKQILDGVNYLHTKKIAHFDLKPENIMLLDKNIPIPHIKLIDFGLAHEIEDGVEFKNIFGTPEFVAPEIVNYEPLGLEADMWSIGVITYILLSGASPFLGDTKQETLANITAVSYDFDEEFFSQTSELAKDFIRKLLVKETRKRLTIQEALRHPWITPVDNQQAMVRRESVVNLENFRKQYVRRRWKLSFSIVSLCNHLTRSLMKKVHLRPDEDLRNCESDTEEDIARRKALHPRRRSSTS
MAP kinase-activated protein kinase 5 (Homo sapiens), sequence (Q8IW41 whole entry): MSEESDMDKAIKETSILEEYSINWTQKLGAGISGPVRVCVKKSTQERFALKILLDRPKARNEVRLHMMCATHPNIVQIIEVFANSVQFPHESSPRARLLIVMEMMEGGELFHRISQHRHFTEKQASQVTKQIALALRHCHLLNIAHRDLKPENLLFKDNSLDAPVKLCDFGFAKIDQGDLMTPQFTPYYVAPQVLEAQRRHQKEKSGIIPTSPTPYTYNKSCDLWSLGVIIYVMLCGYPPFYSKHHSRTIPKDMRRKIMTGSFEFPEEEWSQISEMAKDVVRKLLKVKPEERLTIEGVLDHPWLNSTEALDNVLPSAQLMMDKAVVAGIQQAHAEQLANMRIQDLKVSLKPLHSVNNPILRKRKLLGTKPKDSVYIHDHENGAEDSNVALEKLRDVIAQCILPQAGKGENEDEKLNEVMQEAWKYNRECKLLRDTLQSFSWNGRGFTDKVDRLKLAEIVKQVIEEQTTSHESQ
Bone morphogenetic protein receptor type-1A (Homo sapiens), sequence (P36894 whole entry): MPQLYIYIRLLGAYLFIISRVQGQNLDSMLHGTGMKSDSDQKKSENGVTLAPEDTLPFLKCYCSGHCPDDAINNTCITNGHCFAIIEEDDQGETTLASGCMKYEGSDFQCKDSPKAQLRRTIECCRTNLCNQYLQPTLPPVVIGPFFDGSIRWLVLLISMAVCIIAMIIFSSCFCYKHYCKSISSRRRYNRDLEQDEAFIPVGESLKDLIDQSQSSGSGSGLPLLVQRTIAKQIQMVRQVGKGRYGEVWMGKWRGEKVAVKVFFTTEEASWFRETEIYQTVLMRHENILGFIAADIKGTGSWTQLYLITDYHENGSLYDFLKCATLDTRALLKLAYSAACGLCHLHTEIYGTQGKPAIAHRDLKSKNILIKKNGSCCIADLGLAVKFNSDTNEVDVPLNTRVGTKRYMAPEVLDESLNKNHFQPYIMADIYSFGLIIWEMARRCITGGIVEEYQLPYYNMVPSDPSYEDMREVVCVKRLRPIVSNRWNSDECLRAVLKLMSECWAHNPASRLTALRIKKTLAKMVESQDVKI
NT-3 growth factor receptor (Homo sapiens), sequence (Q16288 32-839 limits assumed): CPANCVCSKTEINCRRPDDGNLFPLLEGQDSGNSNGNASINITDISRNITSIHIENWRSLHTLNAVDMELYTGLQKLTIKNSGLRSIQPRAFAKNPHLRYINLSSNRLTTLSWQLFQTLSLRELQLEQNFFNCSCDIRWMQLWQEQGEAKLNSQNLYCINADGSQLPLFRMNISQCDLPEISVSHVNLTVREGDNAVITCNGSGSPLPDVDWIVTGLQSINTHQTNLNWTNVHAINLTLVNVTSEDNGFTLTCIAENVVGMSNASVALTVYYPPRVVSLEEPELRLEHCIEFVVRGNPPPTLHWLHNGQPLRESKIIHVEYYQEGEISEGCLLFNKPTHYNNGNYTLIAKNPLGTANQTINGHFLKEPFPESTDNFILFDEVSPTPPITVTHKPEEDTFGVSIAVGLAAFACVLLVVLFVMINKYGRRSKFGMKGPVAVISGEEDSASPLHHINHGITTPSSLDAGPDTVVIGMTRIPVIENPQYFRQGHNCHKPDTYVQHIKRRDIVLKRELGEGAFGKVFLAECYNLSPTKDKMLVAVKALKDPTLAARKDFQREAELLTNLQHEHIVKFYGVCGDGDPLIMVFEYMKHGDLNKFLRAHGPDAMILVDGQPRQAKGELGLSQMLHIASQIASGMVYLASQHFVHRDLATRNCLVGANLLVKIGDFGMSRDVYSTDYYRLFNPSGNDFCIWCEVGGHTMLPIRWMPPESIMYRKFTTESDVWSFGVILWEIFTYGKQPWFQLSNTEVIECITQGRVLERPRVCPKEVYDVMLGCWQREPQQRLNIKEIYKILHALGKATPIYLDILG

O=C(Nc1cccnc1)c1cc(-c2ccnc(F)c2)ccc1OCc1ccccc1
Activity [1]: 77% | Activity [2]: 114% | Activity [3]: 77% | Activity [4]: 69% | Activity [5]: 63% | Activity [6]: 56% | Activity [7]: 60% | Activity [8]: 65% | Activity [9]: 109% | Activity [10]: 62% | inhibition (Mus musculus [11]): Active | Activity [12]: 101% | inhibition [13]: Active | inhibition (Mus musculus [14]): inactive | Activity [15]: 69% | Activity [16]: 80% | Activity [17]: 120% | Activity [18]: 41% | Activity [19]: 123% | Activity [20]: 69% | Activity [21]: 52% | Activity [22]: 44% | Activity [23]: 74% | Activity [24]: 102%
